The values that follow come from PMC3889518 (European Journal of Clinical Pharmacology, 2013).

SMILES strings stand for the structures. pKi: −log10 of the molar value. Entries after “also recorded” stand apart in the source; their conditions may differ.

Data set [1] is described as follows: Safety and tolerability in healthy subjects. The data set is classed as in vivo, human.
The subject of data set [2] is OATP1B1. The following applies: co-administration of cyclosporin, inhibitor of OATP1B1; cited from earlier work.
For data set [3] the following is noted: high first-pass effect; cited from earlier work.
The conditions of data set [4]: ref ChemoCentryx, data on file; cited from earlier work.
In data set [5] the test system is breast cancer resistant protein (BCRP). The note with it: ref ChemoCentryx and GlaxoSmithKline, data on file; cited from earlier work.
Data set [6] concerns OAT1. The following applies: ref ChemoCentryx and GlaxoSmithKline, data on file; cited from earlier work.
For data set [7] the following is noted: oral administration 250 to 1,000 mg; cited from earlier work.
Data set [8] is classed as in vivo, human. The note with it: day 10 compared with day 5, vercirnon 500 mg BID. An outline of the steps: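 Vercirnon 500 mg BID, taken after meals, starting study day 5. Six volunteers had serial plasma sampling over 24 h on days 5 and 10 for vercirnon and two metabolites. Non-compartmental AUC0–τ, Cmax and tmax were determined. Accumulation ratio for AUC0–τ and Cmax compared day 10 with day 5. Metabolite:parent AUC0–τ ratios were molar. Steady state was tested on day 6–11 troughs from all 24 subjects by the 90% CI of the regression slope.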

The subject of data set [9] is BCRP and OATP1B1. It counts as in vivo, human. The note with it: repeat dosing of vercirnon 500 mg BID, rosuvastatin probe, healthy subjects. An outline of the steps: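 Open-label, single-sequence study in 24 healthy adults aged 18–55. Rosuvastatin 10 mg oral tablet was given alone on day 4 and again on day 14 with vercirnon 500 mg BID after meals (days 5–14). Dosing was 30 min after breakfast with 240 mL water. Serial plasma samples were taken over 48 h. Non-compartmental AUC0–∞ was loge-transformed and analysed in a mixed-effects model (treatment fixed, subject random), giving a geometric LS mean ratio with 90% CI.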

For data set [10], the target named is CYP3A4 (Homo sapiens, UniProt P08684). It counts as in vivo. The note with it: repeat dosing of vercirnon 500 mg BID, midazolam probe, healthy subjects.
CYP3A4 (Homo sapiens, UniProt P08684), sequence (P08684 whole entry): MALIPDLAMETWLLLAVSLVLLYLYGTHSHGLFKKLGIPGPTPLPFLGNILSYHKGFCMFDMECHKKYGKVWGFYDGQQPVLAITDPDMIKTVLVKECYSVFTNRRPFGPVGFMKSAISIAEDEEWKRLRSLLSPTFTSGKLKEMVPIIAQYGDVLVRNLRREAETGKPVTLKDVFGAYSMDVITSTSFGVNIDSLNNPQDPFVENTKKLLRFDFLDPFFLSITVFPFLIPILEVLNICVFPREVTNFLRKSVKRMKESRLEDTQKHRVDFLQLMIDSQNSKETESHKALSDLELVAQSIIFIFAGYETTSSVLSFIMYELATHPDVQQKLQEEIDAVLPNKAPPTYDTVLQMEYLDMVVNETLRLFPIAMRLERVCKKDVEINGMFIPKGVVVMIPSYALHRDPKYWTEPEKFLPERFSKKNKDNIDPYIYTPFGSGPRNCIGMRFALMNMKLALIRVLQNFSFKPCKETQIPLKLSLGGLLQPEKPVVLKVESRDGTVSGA
For data set [11] the following is noted: ref ChemoCentryx, data on file; cited from earlier work. This is another data set of the same source.
The subject of data set [12] is OAT3. The note with it: ref ChemoCentryx and GlaxoSmithKline, data on file; cited from earlier work.
The target in data set [13] is T1, CYP2C8 (Homo sapiens, UniProt P10632).
T1 sequence (P10632 1-490): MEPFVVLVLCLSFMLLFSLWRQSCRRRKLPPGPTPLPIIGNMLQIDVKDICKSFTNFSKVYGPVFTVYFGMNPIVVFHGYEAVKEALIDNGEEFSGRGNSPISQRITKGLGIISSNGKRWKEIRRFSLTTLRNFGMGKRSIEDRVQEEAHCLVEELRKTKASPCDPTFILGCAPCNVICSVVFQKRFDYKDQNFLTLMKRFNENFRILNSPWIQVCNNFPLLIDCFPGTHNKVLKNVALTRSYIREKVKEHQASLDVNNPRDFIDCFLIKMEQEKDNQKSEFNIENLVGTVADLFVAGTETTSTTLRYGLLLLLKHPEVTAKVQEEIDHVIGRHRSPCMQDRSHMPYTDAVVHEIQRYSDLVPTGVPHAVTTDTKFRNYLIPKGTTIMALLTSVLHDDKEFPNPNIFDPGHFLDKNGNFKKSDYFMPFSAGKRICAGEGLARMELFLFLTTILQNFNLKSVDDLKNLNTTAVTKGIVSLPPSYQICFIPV
It counts as in vivo. The note with it: repeat dosing of vercirnon 500 mg BID, pioglitazone probe, healthy subjects.

For data set [14] the following is noted: read-out: maximum observed concentration [Cmax] range; likely therapeutic plasma concentrations; ref ChemoCentryx, data on file; cited from earlier work.
The target in data set [15] is CYP2C19 (Homo sapiens, UniProt P33261). The data set is classed as in vivo. The following applies: repeat dosing of vercirnon 500 mg BID, omeprazole probe, healthy subjects.
CYP2C19, sequence (P33261 whole entry): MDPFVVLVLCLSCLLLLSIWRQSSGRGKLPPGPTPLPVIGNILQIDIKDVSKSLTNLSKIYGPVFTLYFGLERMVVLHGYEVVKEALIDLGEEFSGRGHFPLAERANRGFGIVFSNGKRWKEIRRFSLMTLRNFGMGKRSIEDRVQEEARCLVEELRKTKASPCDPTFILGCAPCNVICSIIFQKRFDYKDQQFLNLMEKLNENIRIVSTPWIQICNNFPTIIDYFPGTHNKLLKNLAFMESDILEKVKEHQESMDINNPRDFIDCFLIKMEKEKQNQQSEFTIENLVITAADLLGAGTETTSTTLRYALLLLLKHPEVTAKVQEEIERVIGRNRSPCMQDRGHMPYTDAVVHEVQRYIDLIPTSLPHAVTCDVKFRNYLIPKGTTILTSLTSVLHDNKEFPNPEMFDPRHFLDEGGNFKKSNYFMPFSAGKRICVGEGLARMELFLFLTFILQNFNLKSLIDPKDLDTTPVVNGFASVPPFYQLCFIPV
In data set [16] the test system is human p-glycoprotein transporter protein. The following applies: ref ChemoCentryx, data on file; cited from earlier work.
For data set [17] the following is noted: multiple oxidative and reductive pathways, including CYP3A4, CYP2C19 and CYP2B6; ref ChemoCentryx, data on file; cited from earlier work.
The subject of data set [18] is OAT1B1. The following applies: ref ChemoCentryx and GlaxoSmithKline, data on file; cited from earlier work.
Data set [19] relates to CYP2C8. The following applies: strong inhibitor of CYP2C8; cited from earlier work.
Data set [20] has as its system CYP3A4. The following applies: co-administration with ketoconazole, strong inhibitor of CYP3A4; cited from earlier work.
In data set [21] the test system is CYP2C8. The following applies: cited from earlier work.

For `Cc1ncc2n1-c1ccc(Cl)cc1C(c1ccccc1F)=NC2` [Midazolam, reference compound], in data set [1] (of 24 subjects, on 19 occasions, midazolam alone or midazolam + vercirnon), the “Somnolence, number of subjects reporting” value is on record as 13 subjects.
`CC(C)c1nc(N(C)S(C)(=O)=O)nc(-c2ccc(F)cc2)c1/C=C/[C@@H](O)C[C@@H](O)CC(=O)O` [Rosuvastatin]: the “Increase of rosuvastatin AUC” value in [2] is given as 7 fold. In data set [3], the bioavailability is reported as about 20%.
With `CC(C)(C)c1ccc(S(=O)(=O)Nc2ccc(Cl)cc2C(=O)c2cc[n+]([O-])cc2)cc1` [Vercirnon], the protein bound in data set [4] is recorded as over 90%. In data set [5], the “Inhibition of BCRP in vitro” value was “can inhibit”. For the same compound, in data set [6], the “Inhibition of OAT1 in vitro” value is given as “can inhibit”. For the same compound, in data set [7], the “time to maximum concentration (tmax)” value was 3 to 4 h. For the same compound, in data set [8], the “Average accumulation in terms of AUC0–τ” value is 14% and the “Average accumulation in terms of Cmax” value was determined as 3%. Further, the “Effect on BCRP or OATP1B1 transporter activity” value in [9] was “no clinically significant effect”. Also, in [10], the “Effect on CYP3A4 enzyme activity” value is recorded as “no clinically significant effect”. The Permeability entry in [11] was “passively permeable”. The “Inhibition of OAT3 in vitro” value in data set [12] is listed as “can inhibit”. For the same compound, the Tolerability entry in data set [1] (24 healthy subjects, all treatments over 14 days, vercirnon 500 mg BID) was “well tolerated”. Also, the “Effect on CYP2C8 enzyme activity” value in data set [13] is reported as “no clinically significant effect”. In addition, the Cmax in data set [14] was 3 to 5 µM. Moreover, the “Effect on CYP2C19 enzyme activity” value in data set [15] is listed as “no clinically significant effect”. The “Substrate for human p-glycoprotein transporter protein or other transport proteins” value in data set [16] is recorded as “unlikely to be a substrate”. Also, the Metabolism entry in data set [17] is listed as “extensively metabolised”. For the same compound, the “Inhibition of OAT1B1 in vitro” value in [18] is listed as “has the potential to inhibit; also recorded: can inhibit”.
A word on the pKi: it is −log10 of the Ki, conventionally taken in molar units. Take `Cc1ccc(C)c(OCCCC(C)(C)C(=O)O)c1` [gemfibrozil]: the pKi in data set [19] was 4.12 to 4.16.
As for `CCc1ccc(CCOc2ccc(CC3SC(=O)NC3=O)cc2)nc1` (stereo not drawn) [Pioglitazone], the Increase of pioglitazone in data set [20] is listed as 34%. Moreover, in [21] (co-administration with gemfibrozil), the “Increase of pioglitazone AUC” value is reported as 3.4 fold. Moreover, the “Decrease of exposure (AUC) of pioglitazone” value in [21] (co-administration with rifampin, inducer of CYP2C8) is reported as 54%.
